# BB579 growth dn: yeast BB579 growth reduction in restrictive medium; S. cerevisiae BB579 growth, OD615, 48 h; AID 804; inhibition, % at 10 µM; 140,000 compounds, 0.51% hits;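 active means inhibition above a set limit, 3 SD over the mean compound inhibition, cut at about 44% in these data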
#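 Detection: OD615 turbidity measurement; Material: Saccharomyces cerevisiae DeaD strain BB579, replicative lifespan model yeast; Timing: 48 h exposure, 30 °C; Doses: single 10 µM dose; Medium: CSMM-D restrictive synthetic medium containing dextrose (glucose); Controls: amphotericin B at 10 µg/mL as positive control.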
# DAT uptake mod: changed human dopamine transporter uptake under cocaine IC80; LLC-PK1 hDAT cells, [14C]-dopamine uptake with cocaine IC80; actives deviate in either direction; B-score at 10 µM; 110,000 compounds, 1.3% hits;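 active means Z score or B-score, a plate-position-corrected score, falls beyond the plate's 99.7% confidence bounds, in either direction; inactive means both scores lie inside the 99.7% bounds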;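 further: scored against the spread of the other compound wells on the same plate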
# Target sequence (Q01959 whole entry, looked up): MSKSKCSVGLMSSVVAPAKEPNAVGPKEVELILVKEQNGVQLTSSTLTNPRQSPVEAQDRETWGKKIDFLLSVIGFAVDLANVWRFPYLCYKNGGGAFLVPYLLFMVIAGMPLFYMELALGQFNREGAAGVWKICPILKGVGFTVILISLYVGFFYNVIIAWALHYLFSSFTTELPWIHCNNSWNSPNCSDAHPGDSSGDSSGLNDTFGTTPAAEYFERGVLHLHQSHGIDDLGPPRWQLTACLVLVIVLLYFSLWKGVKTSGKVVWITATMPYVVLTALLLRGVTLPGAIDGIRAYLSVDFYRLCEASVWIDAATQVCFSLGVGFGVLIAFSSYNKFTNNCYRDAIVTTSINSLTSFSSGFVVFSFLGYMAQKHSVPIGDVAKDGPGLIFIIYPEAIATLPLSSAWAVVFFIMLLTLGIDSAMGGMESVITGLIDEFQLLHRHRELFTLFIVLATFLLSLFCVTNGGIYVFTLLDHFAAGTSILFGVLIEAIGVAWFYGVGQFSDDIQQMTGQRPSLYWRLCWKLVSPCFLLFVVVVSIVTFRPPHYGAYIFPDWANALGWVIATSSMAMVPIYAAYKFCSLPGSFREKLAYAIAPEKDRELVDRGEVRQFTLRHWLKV
# WT yeast gro inh: growth inhibition of WT yeast, mitochondrial fusion screen. mitochondrial fusion phenotypic screen, WT strain. inhibition, % at 10 µM. 190,000 compounds, 2.1% hits. AID 1362; in the data active means inhibition above about 58%; tested in S. cerevisiae
# RAM inhibit: yeast RAM network inhibition; S. cerevisiae dse1pr::URA3 reporter, 5-FOA growth OD615, 2 d; analog-sensitive cbk1-as2 kinase mutant strain; inhibition, % at 50 µM; 190,000 compounds, 1.8% hits; AID 868;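 active means inhibition above a set limit, 3 SD over mean compound inhibition, cut at about 8.4% in these data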;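 further: 0% = DMSO-only wells with no growth and 100% = 10 µM 1-NA-PP1 full growth; inhibition rescues growth on 5-FOA so higher OD means more RAM inhibition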
# Yeast life ext: yeast lifespan extension | S. cerevisiae growth with nicotinamide, OD615; deaD strain in restrictive glucose medium | inhibition of the nicotinamide effect, % at 10 µM | 130,000 compounds, 0.68% hits | AID 775;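 active means inhibition above a set limit, placed 3 SD over the median of all compounds, cut at about 26% in these data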;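 further: 0% = nicotinamide-treated wells and 100% = cells grown without nicotinamide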
#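 Assay system: engineered S. cerevisiae DeaD replicative-lifespan strain, galactose-grown log-phase cells; Buffer or medium: CSMM-D glucose medium, restrictive; Probe or stimulus: nicotinamide 1.5 mM; Compound: single dose 10 µM compound, 0.25% DMSO; Schedule: 4 h preincubation then 48 h treatment at 30 °C; Technique: OD615 measurement.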
# Measles CPE: protection of cells from measles virus; Measles virus-infected cells, CPE protection, absorbance; protection (pct of control), % at 4 µM; 140,000 compounds, 1.5% hits; AID 841; in the data active means protection mostly above about 24%, no sharp cut-off; inactive means mostly below about 26%
# Active calls of the source: *; nt = no result given. Most compounds without a hit are left out; they make up all but 6.1% or so of the library.
SMILES,BB579 growth dn,DAT uptake mod,WT yeast gro inh,RAM inhibit,Yeast life ext,Measles CPE
Cc1cc(/C=N/n2cnnc2)c(C)n1-c1ccc(OCc2ccc(F)cc2)cc1,-16,0.032,62*,0,-7,7
CCOC(=O)NC(=O)COC(=O)CNC(=O)c1ccc(OCC)c(OCC)c1,nt,nt,16,4,nt,nt
CCOc1ccc(OCC)c(S(=O)(=O)NCCOC23CC4CC(CC(C4)C2)C3)c1,-40,nt,74*,8,3,9
CC#CCN1c2ccccc2[C@]23C[C@@H](C(=O)OC)N(C(=O)NCCBr)C2=NC(C(=O)OC)=C(C(=O)OC)[C@H]13,nt,0.438,nt,nt,nt,nt
COc1ccccc1CNC(=O)C(NC(=O)c1ccccc1C)C(C)C (stereo unspecified),nt,nt,7,3,nt,nt
[O-]/[N+](=C/c1ccc(F)cc1)c1ccccc1,-30,0.037,5,1,-23,32
Cc1cc2c3c(c1)C1(SCC(=O)N1c1ccc(F)cc1)C(=O)N3C(C)(C)CC2C (stereo unspecified),-23,-0.19,63*,0,-6,23
CCCN(CC(=O)Nc1ccc(Cl)cc1Cl)Cc1cc(=O)n2ccsc2n1,nt,nt,2,0,nt,nt
Cc1ccc2c(c1)C1C=CCC1C(C(=O)O)N2 (stereo unspecified),-26,nt,3,8.7*,8,5
CCN(CC)CCNC(=O)Cn1c(-c2ccccn2)nc2ccccc21,-26,0.85,61*,1,-12,6
COc1ccc(CNC(=O)CSc2nc3[nH]ncc3c(=O)n2-c2ccccc2Br)cc1,nt,nt,-17,-1,nt,nt
CCOP(=O)(OCC)c1nc(-c2cccc3ccccc23)oc1N1CCOCC1,-20,nt,8,0,-3,6
Cn1cnnc1Sc1ccc(/C=C(\CCC(=O)O)c2nc3ccccc3s2)cc1[N+](=O)[O-],nt,nt,-16,4,nt,nt
CCN(CC)S(=O)(=O)c1ccc(NC(=O)C2c3ccccc3Oc3ccccc32)cc1,-54,nt,2,8.6*,3,5
Cn1c(=O)[nH]c(=O)c2c1nc(CN1CCN(c3cccc(Cl)c3)CC1)n2CCCc1ccccc1,-37,0.39,7,9.5*,-9,18
CS(=O)(=O)N1CCc2cc(C(=O)N3CCCCC3)ccc21,-10,-0.87,-11,0,-5,15
O=C(Nc1ccccc1)C1=C[C@@H](c2ccccc2)C[C@@H](OCc2ccc(CO)cc2)O1,nt,-2.1,-2,9.9*,nt,nt
O=C(O)C1CC(O)CN1C(=O)c1ccco1 (stereo unspecified),-46,0.047,-15,1,-4,12
c1ccc(-c2nc(NCCCn3ccnc3)c3oc4ccccc4c3n2)cc1,11,3.5*,-7,1,-5,8
O=C(c1ccccn1)N1N=C2/C(=C/c3ccc(F)cc3)CCCC2C1c1ccc(F)cc1 (stereo unspecified),-36,nt,74*,0,4,3
O=C(COC(=O)/C=C/c1ccc(S(=O)(=O)N2CCc3ccccc32)cc1)NC1CCS(=O)(=O)C1 (stereo unspecified),nt,nt,4,2,nt,nt
O=C(CSc1nnc(-c2n[nH]c3ccccc23)n1-c1ccccc1)Nc1cccc(Cl)c1,-47,nt,-17,8.8*,7,16
O=C(NCCc1cccc(Cl)c1)c1cccs1,nt,nt,10,-1,nt,nt
CC(C)(C)[C@H]1C=C(C(=O)Nc2ccccc2)O[C@@H](OCc2ccc(CO)cc2)C1,nt,-0.0079,-14,10*,nt,nt
Cc1nc2cc(N)ccc2n1-c1ccccc1,nt,nt,-5,0,nt,nt
SMILES,BB579 growth dn,DAT uptake mod,WT yeast gro inh,RAM inhibit,Yeast life ext,Measles CPE
COc1ccc(-n2c(Cc3cccn3C)nnc2SCC(=O)Nc2ccc(C)cc2)cc1,-44,2.3*,-11,3,1,10
COc1cc(/C=C2/C(=O)ON=C2c2ccccc2)ccc1O,86*,nt,-11,0,12,10
O=C(O)c1cccc(-n2cccc2/C=C2\SC(=O)N(Cc3ccccc3F)C2=O)c1,-48,nt,-9,3,-3,8
Cc1nn(C)c(C)c1CN(C)S(=O)(=O)c1ccc2ccccc2c1,-23,-1.5,-4,1,nt,47*
Fc1cccc(Cn2cc(C(=S)N3CCOCC3)c3ccccc32)c1,nt,nt,25,3,nt,nt
CC1c2c([nH]c3ccccc23)CCC1C(=O)O (stereo unspecified),-22,nt,8,1,12,12
CC(C)CN1C(=S)SC(C)(C)C1n1oc(=O)n(-c2ccc(Cl)cc2)c1=O (stereo unspecified),-20,-0.23,-5,7,-13,29
COc1ccc2nc(Nc3nc(CSc4ccc(C)cc4)cc(=O)[nH]3)nc(C)c2c1,nt,nt,34,11*,nt,nt
Cc1cc(C)cc(NC(=O)CCn2cnc3cc(C)c(C)cc32)c1,nt,nt,6,-1,nt,nt
O=C(COC(=O)COc1ccccc1[N+](=O)[O-])Nc1cccc(Br)c1,-22,nt,-4,-1,-6,11
Cc1ccc(C(=O)Nc2ccc(S(=O)(=O)NCc3ccco3)cc2)cc1,-10,0.63,66*,4,-11,6
CC(Sc1nc2ccccc2n1C)C(=O)NC(c1ccccc1)c1ccccc1 (stereo unspecified),-8,-0.23,59*,1,nt,1
O=C(Nc1ccc(S(=O)(=O)Nc2nccs2)cc1)C1CCCCC1,-47,0.33,-4,1,-9,0
Cc1cc(/C=N/NC(=O)c2ccncc2)c(C)n1-c1ccccc1,-13,nt,10,1,-2,14
O=S(=O)(c1ccc(-c2cn3ccccc3n2)cc1)N1CCOCC1,-45,-0.24,-7,1,-3,63*
Cc1csc(NC(=O)c2nn(C)c(C)c2[N+](=O)[O-])n1,-3,nt,19,-1,-2,22
CCOC(=O)c1c(N2C(=O)Nc3ccccc3N2O)sc2c1CCCC2,-31,nt,-6,2,30*,20
COc1ccc(/C=C2\CCCC(C(=O)C(F)(F)F)=C2O)cc1,-48,-1.9,19,10.0*,-8,8
CSc1ccc(/C=N/NC(=O)CNc2cccc3ccccc23)cc1,-21,nt,12,4,0,31
CN=c1scc(-c2ccc(F)cc2)n1/N=C/c1ccc(O)c(O)c1,nt,nt,-14,4,nt,nt
COc1ccc(C2CC3(CC(C)(C)NC(=S)N3)Oc3cc(O)cc(C)c32)cc1 (stereo unspecified),-5,nt,-10,9.7*,1,16
COc1ccc(N/N=C(/C)c2cnnc(-c3ccccc3)n2)cc1,-51,nt,7,5,1,9
Cc1c(Cl)cnc(NC(=O)COC(=O)c2cccc(S(=O)(=O)N3c4ccccc4CC3C)c2)c1Cl (stereo unspecified),-42,nt,25,7,4,17
CCc1nc(NCCCn2ccnc2)c2oc3ccccc3c2n1,-10,0.8,-16,1,-2,1
Cc1nn(-c2cccc(C(F)(F)F)c2)c(Cl)c1/C=N/Nc1cccc(C(=O)O)c1,94*,nt,55,3,-10,6
CCN(CC)CC(=O)Nc1ccc(-c2ccc(NC(=O)CN(CC)CC)c(OC)c2)cc1OC,nt,nt,-5,3,nt,nt
Oc1ccc(/C=N/N2CCN(C3c4ccccc4-c4ccccc43)CC2)c(O)c1,nt,nt,98*,0,nt,nt
